Measurements taken from ChEMBL document CHEMBL1150803, “Absence of a universal mechanism of mitochondrial toxicity by nucleoside analogs” (Antimicrob Agents Chemother, 2007).

Experiments:
H9c2 [1] = assay: Toxicity against rat H9c2 cells assessed as elevation of lactate levels at 10 uM after 6 days by NAD+ reduction assay; conditions: h9c2, 144 h
[2] = Toxicity against human HepG2/C3A cells assessed as increase in mitochondrial superoxide production at 50 uM by flow cytometry; format: cell-based
Procedure, shortened: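 Flask-grown cells were loaded with 5 μM MitoSOX Red in HBSS with Ca/Mg for 10 min at 37°C in the dark, trypsinized, and analyzed by flow cytometry (488 nm excitation, 530/30 emission). Result is the geometric mean fluorescence of 10,000 cells. HepG2 were sampled on days 4, 10 and 14; H9c2 on day 12. Compared with time-matched control.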

H9c2 [3] = assay: Toxicity against rat H9c2 cells assessed as elevation of lactate levels at 50 uM after 6 days by NAD+ reduction assay; conditions: h9c2, 144 h
H9c2 [4] = assay: Toxicity in rat H9c2 cells assessed as induction of cell death at 50 uM after 12 days; conditions: h9c2, 288 h
[5] = Toxicity against human HepG2/C3A cells assessed as inhibition of cell proliferation at 50 uM after 6 days by SRB assay; format: cell-based; conditions: 144 h
Procedure, shortened: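 Cells were seeded at about 2,500 per well and exposed to drug for 6 days. They were fixed overnight at −10°C in methanol with 1% acetic acid, stained with 0.5% SRB in 1% acetic acid for 1 h at room temperature, and the dye eluted with 10 mM Tris pH 10. Result is dilution-adjusted absorbance at 540 nm, mean of three experiments.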

[6] = Toxicity against human HepG2/C3A cells assessed as effect on mitochondrial DNA copy numbers at 50 uM after 4 days; format: cell-based; conditions: 96 h
Procedure, shortened: (§1)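 HepG2/C3A cells were grown in MEM with pyruvate and 10% FBS. Drug in PBS was replenished every 2 days for 4, 10 or 14 days. DNA was extracted and quantified by real-time SYBR Green PCR with 0.5 μM of each primer and 2 mM MgCl2. Output is the cytochrome b/pyruvate kinase gene copy ratio (mtDNA/nDNA), compared with time-matched control. Mean of three experiments.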

[7] = Toxicity in human HepG2/C3A cells assessed as induction of cell death at 50 uM after 14 days; format: cell-based; conditions: 336 h
Procedure, shortened: (§2)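 LIVE/DEAD flow cytometry: harvested cells in PBS with 100 nM calcein AM and 8 μM ethidium homodimer 1, 30 min at 37°C in the dark, 488 nm excitation. After debris gating, dead cells are those high in ethidium homodimer and low in calcein, counted per 10,000 events. HepG2 were exposed 4, 10 or 14 days; H9c2 12 days. Compared with time-matched control.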

[8] = Toxicity against human HepG2/C3A cells assessed as elevation of lactate levels at 50 uM after 6 days by NAD+ reduction assay; format: cell-based; conditions: 144 h
Procedure, shortened: (§3)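 Cells were seeded at about 2,500 per well and exposed 6 days; H9c2 were retinoic-acid-conditioned in 1% FBS. Medium was deproteinized with ice-cold 10% TCA. Lactate was read by LDH-catalyzed NAD+ reduction in 0.2 M glycine-hydrazine pH 9.2 with 0.6 mg/ml NAD+ and 17 U/ml LDH, 30 min at room temperature, absorbance 340 nm. Result is nmol/well normalized to SRB absorbance.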

[9] = Toxicity in human HepG2/C3A cells assessed as induction of cell death at 10 uM after 4 days; format: cell-based; conditions: 96 h
Procedure, shortened: as §2

[10] = Toxicity in human HepG2/C3A cells assessed as induction of cell death at 50 uM after 10 days; format: cell-based; conditions: 240 h
Procedure, shortened: as §2

[11] = Toxicity against human HepG2/C3A cells assessed as elevation of lactate levels at 10 uM after 6 days by NAD+ reduction assay; format: cell-based; conditions: 144 h
Procedure, shortened: as §3

[12] = Toxicity against human HepG2/C3A cells assessed as effect on mitochondrial DNA copy numbers at 50 uM after 10 days; format: cell-based; conditions: 240 h
Procedure, shortened: as §1

H9c2 [13] = assay: Toxicity against rat H9c2 cells assessed as increase in mitochondrial superoxide production at 50 uM by flow cytometry; conditions: h9c2, 50 µM
[14] = Toxicity in human HepG2/C3A cells assessed as induction of cell death at 50 uM after 4 days; format: cell-based; conditions: 96 h
Procedure, shortened: as §2

H9c2 [15] = assay: Toxicity against rat H9c2 cells assessed as effect on mitochondrial DNA copy numbers after 12 days; conditions: h9c2, 288 h
[16] = Toxicity against human HepG2/C3A cells assessed as reduction in mitochondrial DNA copy numbers at 5 uM after 4 days relative to control; format: cell-based; parameters: scale not given: the % may be the effect or the level left; conditions: 96 h
Procedure, shortened: as §1

[17] = Toxicity against human HepG2/C3A cells assessed as reduction in mitochondrial DNA copy numbers at 5 uM after 14 days relative to control; format: cell-based; parameters: scale not given: the % may be the effect or the level left; conditions: 336 h
Procedure, shortened: as §1

H9c2 [18] = assay: Toxicity in rat H9c2 cells assessed as effect on cell viability at 5 uM after 6 days; conditions: h9c2, 144 h
[19] = Toxicity against human HepG2/C3A cells assessed as reduction in mitochondrial DNA copy numbers at 1 uM after 4 days relative to control; format: cell-based; parameters: scale not given: the % may be the effect or the level left; conditions: 96 h
Procedure, shortened: as §1

[20] = Toxicity against human HepG2/C3A cells assessed as induction of cell death at 5 uM after 14 days; format: cell-based; conditions: 336 h
Procedure, shortened: as §2

H9c2 [21] = assay: Toxicity in rat H9c2 cells assessed as effect on cell viability at 1 to 5 uM after 12 days; conditions: h9c2, 288 h
H9c2 [22] = assay: Toxicity against rat H9c2 cells assessed as reduction in mitochondrial DNA copy numbers at 1 to 5 uM after 12 days relative to control; conditions: h9c2, 288 h
[23] = Toxicity against human HepG2/C3A cells assessed as reduction in mitochondrial DNA copy numbers at 1 uM after 14 days relative to control; format: cell-based; parameters: scale not given: the % may be the effect or the level left; conditions: 336 h
Procedure, shortened: as §1

[24] = Toxicity in human HepG2/C3A cells assessed as cell viability at 0.5 ug/ml after 10 days; format: cell-based
Procedure, shortened: (§4)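 HepG2/C3A cells were cultured with 0.5 µg/ml EtBr for 10 or 14 days. Harvested cells were stained with 100 nM calcein AM and 8 µM ethidium homodimer 1 for 30 min at 37°C in the dark, then analysed by flow cytometry at 488-nm excitation. Dead cells (high ethidium homodimer, low calcein) were counted per 10,000 events after debris gating.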

[25] = Toxicity against human HepG2/C3A cells assessed as reduction in mitochondrial DNA copy numbers at 0.5 ug/ml after 14 days relative to control; format: cell-based; parameters: scale not given: the % may be the effect or the level left; conditions: 336 h
Procedure, shortened: (§5)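 DNA was extracted after 0.5 µg/ml EtBr exposure: H9c2 at 12 days (pre-kept 7 days in 1% FBS plus 10 nM retinoic acid), HepG2/C3A at 4, 10 and 14 days. SYBR real-time PCR used 0.5 µM primers and 2 mM MgCl2. Copy numbers came from purified-product standards, reported as cytochrome b/pyruvate kinase ratio versus control.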

[26] = Toxicity against human […] cells assessed as reduction in mitochondrial DNA copy numbers at 0.5 ug/ml after 6 days relative to control; format: cell-based; parameters: scale not given: the % may be the effect or the level left; conditions: hepg2/c3a, 144 h
[27] = Toxicity against human HepG2/C3A cells assessed as reduction in mitochondrial DNA copy numbers at 0.5 ug/ml after 4 days relative to control; format: cell-based; parameters: scale not given: the % may be the effect or the level left; conditions: 96 h
Procedure, shortened: as §5

[28] = Toxicity against human HepG2/C3A cells assessed as inhibition of cell proliferation at 0.5 ug/ml after 6 days by SRB assay; format: cell-based; conditions: 144 h
Procedure, shortened: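 Cells were seeded at about 2,500/well in 12-well plates and cultured with 0.5 µg/ml EtBr for 6 days. They were fixed overnight in methanol with 1% acetic acid at −10°C and stained 1 h with 0.5% SRB. Bound dye was eluted with 10 mM Tris pH 10 and absorbance read at 540 nm. Three experiments were run.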

[29] = Toxicity against human HepG2/C3A cells assessed as increase in mitochondrial superoxide production at 0.5 ug/ml after 4 to 14 days by flow cytometry; format: cell-based
Procedure, shortened: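 HepG2/C3A cells were cultured in MEM with 10% FBS with 0.5 µg/ml EtBr for 4, 10 and 14 days, with medium changed every 2 days. Attached cells were loaded with 5 µM MitoSOX Red in HBSS with Ca/Mg for 10 min at 37°C in the dark, then trypsinised. Flow cytometry used 488-nm excitation and 530/30 emission; the value is the geometric mean fluorescence of 10,000 cells.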

[30] = Toxicity against human HepG2/C3A cells assessed as reduction in mitochondrial DNA copy numbers at 0.5 ug/ml after 10 days relative to control; format: cell-based; parameters: scale not given: the % may be the effect or the level left; conditions: 240 h
Procedure, shortened: as §5

[31] = Toxicity against human HepG2/C3A cells assessed as elevation of lactate levels at 0.5 ug/ml after 6 days by NAD+ reduction assay; format: cell-based; conditions: 144 h
Procedure, shortened: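 Cells were exposed to 0.5 µg/ml EtBr for 6 days in 12-well plates seeded at about 2,500 cells/well, with drug in PBS replenished at medium changes. Medium was deproteinised with TCA. Lactate was measured as NADH at 340 nm after 30 min at room temperature in glycine-hydrazine buffer pH 9.2 with NAD+ and lactate dehydrogenase. Results are nmol/well normalised to SRB absorbance, from three experiments.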

[32] = Toxicity in human HepG2/C3A cells assessed as cell viability at 0.5 ug/ml after 14 days; format: cell-based
Procedure, shortened: as §4

H9c2 [33] = assay: Toxicity in rat […] cells assessed as induction of cell death at 10 to 50 uM after 4 to 14 days
[34] = Toxicity against human HepG2/C3A cells assessed as reduction in mitochondrial DNA copy numbers at 50 uM after 4 to 14 days relative to control; format: cell-based; parameters: scale not given: the % may be the effect or the level left
Procedure, shortened: as §1

[35] = Toxicity against human HepG2/C3A cells assessed as metabolic alterations at 10 to 50 uM after 4 to 14 days by SRB assay; format: cell-based
[36] = Toxicity against human HepG2/C3A cells assessed as inhibition of cell proliferation at 10 to 50 uM after 6 days by SRB assay
H9c2 [37] = assay: Toxicity against rat H9c2 cells assessed as metabolic alterations at 10 to 50 uM after 4 to 14 days by SRB assay; conditions: h9c2, 50 µM
H9c2 [38] = assay: Toxicity against rat H9c2 cells assessed as inhibition of cell proliferation at 10 to 50 uM after 4 to 14 days by SRB assay; conditions: h9c2, 50 µM
[39] = Toxicity against human HepG2/C3A cells assessed as reduction in mitochondrial DNA copy numbers at 10 uM after 4 to 14 days relative to control; format: cell-based; parameters: scale not given: the % may be the effect or the level left
Procedure, shortened: as §1

H9c2 [40] = assay: Toxicity against rat H9c2 cells assessed as reduction in mitochondrial DNA copy numbers at 10 uM after 12 days relative to control; parameters: scale not given: the % may be the effect or the level left; conditions: h9c2, 288 h
[41] = Toxicity in human HepG2/C3A cells assessed as induction of cell death at 10 to 50 uM after 4 to 14 days; format: cell-based
Procedure, shortened: as §2

Cc1cn([C@H]2C[C@H](N=[N+]=[N-])[C@@H](CO)O2)c(=O)[nH]c1=O [ZIDOVUDINE]
Activity (H9c2 [1]): Toxic | Activity [2]: Toxic | Activity (H9c2 [3]): Toxic | Activity (H9c2 [4]): Non-toxic | Activity [5]: Toxic | Activity [6]: Toxic | Activity [7]: Toxic | Activity [8]: Toxic | Activity [9]: Toxic | Activity [10]: Toxic | Activity [11]: Toxic | Activity [12]: Toxic | Activity (H9c2 [13]): Non-toxic | Activity [14]: Toxic | Activity (H9c2 [15]): Non-toxic

Nc1ccn([C@H]2CC[C@@H](CO)O2)c(=O)n1 [ZALCITABINE]
Activity [16]: 11% | Activity [17]: 1% | Activity [5]: Non-toxic | Activity (H9c2 [18]): Non-toxic | Activity [19]: 15% | Activity [20]: Toxic | Activity (H9c2 [21]): Non-toxic | Activity (H9c2 [22]): Non-toxic | Activity [23]: 1%

CC[n+]1c(-c2ccccc2)c2cc(N)ccc2c2ccc(N)cc21.[Br-] [HOMIDIUM BROMIDE]
viability at 240 h, 0.5 ug/ml [24]: > 80% | Activity [25]: 4% | Activity [26]: 16% | Activity [27]: 16% | Activity [28]: Toxic | Activity [29]: Toxic | Activity [30]: 10% | Activity [31]: Toxic | viability at 336 h, 0.5 ug/ml [32]: > 80%

O=c1[nH]cnc2c1ncn2[C@H]1CC[C@@H](CO)O1 [DIDANOSINE]
Activity (H9c2 [33]): Non-toxic | Activity [34]: 50% | Activity [35]: Non-toxic | Activity [36]: Non-toxic | Activity (H9c2 [37]): Non-toxic | Activity (H9c2 [38]): Non-toxic | Activity [39]: 80% | Activity (H9c2 [40]): 60% | Activity [41]: Non-toxic
